Data published in ChEMBL document CHEMBL1121870, “Potential radiosensitizing agents. 2. Synthesis and biological activity of derivatives of dinitroimidazole with oxiranes” (1981).
pEC50: −log10 of the molar value.

Columns and labels:
Assay type in all cases: functional
[1] = tested on: Cricetinae gen. sp.; test: Concentration needed to achieve 50% kill of chinese hamster cells under oxygenated conditions on exposure for 2 hours; conditions: in Cricetulus griseus, read-out: ED50 (the source's name)
Procedure, shortened: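 V-79 Chinese hamster monolayers in MEM with 15% fetal calf serum; ~200 cells plated, attached 2 h, then exposed to a range of drug concentrations for 2 h at 37 °C in air. Drug medium was replaced with fresh medium and cells incubated 6 days at 37 °C in 95% air/5% CO2. Colony formation was scored and the concentration giving 50% kill determined.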

[2] = Radiosensitizing effectivity evaluated as its ability to sensitize hypoxic Chinese hamster cells (V-79) towards ionizing radiation at 1 mM
Procedure, shortened: (§1)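 Asynchronous V-79 monolayers in MEM with 15% fetal calf serum were exposed to drug at the maximum nontoxic level (1 mM or less). Cultures were made hypoxic by flushing with 95% N2/5% CO2 and irradiated at 400–3000 rad. Full survival curves were obtained, and the enhancement ratio was calculated as D0 of hypoxic controls divided by D0 of hypoxic drug-treated cells.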

[3] = Radiosensitizing effectivity evaluated as its ability to sensitize hypoxic Chinese hamster cells (V-79) towards ionizing radiation at 0.1 mM; procedure, shortened: as §1
[4] = Radiosensitizing effectivity evaluated as its ability to sensitize hypoxic Chinese hamster cells (V-79) towards ionizing radiation at 0.5 mM; procedure, shortened: as §1
[5] = Radiosensitizing effectivity evaluated as its ability to sensitize hypoxic Chinese hamster cells (V-79) towards ionizing radiation at 0.25 mM; procedure, shortened: as §1

Row | SMILES | pEC50 [1] | Enhancement ratio [2] | Enhancement ratio [3] | Enhancement ratio [4] | Enhancement ratio [5]
1 | O=[N+]([O-])c1cn2c(n1)OC(CO)C2 (centres undefined) | 2.55 | 1 |  |  | 
2 | COCC(O)Cn1cc([N+](=O)[O-])nc1[N+](=O)[O-] (centres undefined) | 2.66 |  | 1.8 | 2.1 | 
3 | O=[N+]([O-])c1cnc2n1CCO2 | 3.00 |  |  |  | 1.6
4 | O=[N+]([O-])c1cn2c(n1)OC(CCl)C2 (centres undefined) | 2.89 |  | 1.1 |  | 
5 | CC1Cn2cc([N+](=O)[O-])nc2O1 (centres undefined) | 2.82 |  | 1.2 |  | 
6 | O=[N+]([O-])c1cnc2n1CC(CCl)O2 (centres undefined) | 3.21 |  |  | 1.1 | 
7 | COCC1Cn2c([N+](=O)[O-])cnc2O1 (centres undefined) | 3.17 | 1 |  |  | 
8 | COCC1Cn2cc([N+](=O)[O-])nc2O1 (centres undefined) | 2.82 |  | 1.1 |  | 
9 | CC1Cn2c([N+](=O)[O-])cnc2O1 (centres undefined) | 3.21 |  |  | 1.1 | 
